Experimental data taken from ChEMBL document CHEMBL5223168, “Using Imidazo[2,1-b][1,3,4]thiadiazol Skeleton to Design and Synthesize Novel MNK Inhibitors” (ACS Med Chem Lett, 2023).
Active and inactive are the calls of the source. The calls are words filed in the database; no cut-off is given here.

Assays:
[1] = tested on: MDA-MB-231; experiment: Inhibition of colony formation in human MDA-MB-231 cells at 1 to 5 uM measured after 10 days by crystal violet staining based clonogenic assay; type: functional, cell-based; conditions: dose 1-5 µM, time 10.0 day
How it was run: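 Clonogenic assay over 10 days; cells treated with DMSO vehicle or compound at indicated concentrations, plates scanned and colonies quantified from three independent experiments.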

[2] = biological target: T1, MAP kinase-interacting serine/threonine-protein kinase 2 (Homo sapiens, UniProt Q9HBH9); experiment: Inhibition of MNK2 (unknown origin) incubated for 60 mins using CREB as substrate in presence of ATP by LANCE Ultra kinase assay
Target sequence in this assay (Q9HBH9 whole entry): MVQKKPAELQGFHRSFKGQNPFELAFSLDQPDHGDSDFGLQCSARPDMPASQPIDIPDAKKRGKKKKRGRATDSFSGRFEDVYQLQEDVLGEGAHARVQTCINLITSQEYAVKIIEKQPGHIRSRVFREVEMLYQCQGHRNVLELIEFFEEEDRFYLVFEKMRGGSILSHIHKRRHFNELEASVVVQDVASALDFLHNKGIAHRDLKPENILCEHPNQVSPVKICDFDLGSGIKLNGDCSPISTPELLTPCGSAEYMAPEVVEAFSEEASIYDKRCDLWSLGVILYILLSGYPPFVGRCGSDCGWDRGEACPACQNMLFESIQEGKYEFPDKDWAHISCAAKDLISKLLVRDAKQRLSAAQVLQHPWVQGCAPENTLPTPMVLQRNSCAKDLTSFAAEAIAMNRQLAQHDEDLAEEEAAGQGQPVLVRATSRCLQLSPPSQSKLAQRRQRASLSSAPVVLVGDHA

[3] = tested on: MEF; experiment: Inhibition of MNK in MNK1 knockout mouse MEF cells assessed as inhibition of eIF4E phosphorylation at 1 uM incubated for 2 hrs by Western blot analysis; type: cell-based
How it was run: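 MEFs lacking MNK1 or MNK2 (wild-type for comparison) treated 2 h at indicated concentrations; lysates immunoblotted for p-eIF4E, which reflects the remaining MNK isoform; quantified from three independent experiments, SEM.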

[4] = biological target: MAP kinase-interacting serine/threonine-protein kinase 1 (Homo sapiens, UniProt Q9BUB5); experiment: Inhibition of MNK1 (unknown origin) at 3 uM in presence of ATP by kinase assay
How it was run: (§1)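 Single-point kinase profiling: inhibitor tested at 3 μM against a panel of 60 kinases from different families, activity presented as heatmap.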

[5] = biological target: T1, MAP kinase-interacting serine/threonine-protein kinase 2; experiment: Inhibition of MNK2 (unknown origin) at 3 uM in presence of ATP by kinase assay; how it was run: as §1
Target sequence in this assay (Q9HBH9 whole entry, looked up): as the sequence (Q9HBH9 whole entry) above

[6] = species: Homo sapiens; experiment: Inhibition of QIK (unknown origin) at 3 uM in presence of ATP by kinase assay; how it was run: as §1
[7] = biological target: Dual specificity protein kinase CLK1 (Homo sapiens) (UniProt P49759); experiment: Inhibition of CLK1 (unknown origin) at 3 uM in presence of ATP by kinase assay
[8] = biological target: Mitogen-activated protein kinase 8 (Homo sapiens) (UniProt P45983); experiment: Inhibition of JNK1 (unknown origin) at 3 uM in presence of ATP by kinase assay
[9] = biological target: Eukaryotic translation initiation factor 4E (Homo sapiens) (UniProt P06730); experiment: Inhibition of eIF4E phosphorylation in human MDA-MB-231 cells at 5 uM and measured upto 96 hrs by Western blot analysis; type: cell-based
How it was run: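 Cells maintained with compound at 5 μM for up to 6 days for cell counts; eIF4E phosphorylation followed by immunoblot for up to 96 h.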

[10] = tested on: A549; experiment: Induction of cell cycle arrest in human A549 cells assessed as decrease in cyclin B1 level at 5 uM incubated for 24 hrs by Western blot analysis; type: functional, cell-based
How it was run: (§2)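 A549 and MDA-MB-231 cells treated 24 h with 5 μM; lysates resolved by SDS-PAGE and immunoblotted for cyclin B1, cyclin D3 and MMP-3.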

[11] = tested on: MDA-MB-231; experiment: Induction of cell cycle arrest in human MDA-MB-231 cells assessed as decrease in cyclin B1 level at 5 uM incubated for 24 hrs by Western blot analysis; type: functional, cell-based; how it was run: as §2
[12] = tested on: MDA-MB-231; experiment: Induction of cell cycle arrest in human MDA-MB-231 cells assessed as decrease in cyclin D3 level at 5 uM incubated for 24 hrs by Western blot analysis; type: functional, cell-based; how it was run: as §2
[13] = tested on: A549; experiment: Induction of cell cycle arrest in human A549 cells assessed as accumulation of cells at G2/M phase at 5 uM incubated for 20 hrs by propidium iodide staining based flow cytometry (Rvb=15.5%); type: functional
[14] = tested on: A549; experiment: Induction of cell cycle arrest in human A549 cells assessed as accumulation of cells at S phase at 5 uM incubated for 8 hrs by propidium iodide staining based flow cytometry (Rvb=1.7%); type: functional
[15] = tested on: A549; experiment: Induction of cell cycle arrest in human A549 cells assessed as accumulation of cells at S phase at 5 uM incubated for 16 hrs by propidium iodide staining based flow cytometry (Rvb=12.8%); type: functional
[16] = tested on: A549; experiment: Induction of cell cycle arrest in human A549 cells assessed as accumulation of cells at S phase at 5 uM incubated for 20 hrs by propidium iodide staining based flow cytometry (Rvb=13.6%); type: functional
[17] = tested on: A549; experiment: Induction of cell cycle arrest in human A549 cells assessed as accumulation of cells at G0/G1 phase at 5 uM incubated for 8 hrs by propidium iodide staining based flow cytometry (Rvb=91.7%); type: functional
[18] = tested on: A549; experiment: Induction of cell cycle arrest in human A549 cells assessed as accumulation of cells at G0/G1 phase at 5 uM incubated for 16 hrs by propidium iodide staining based flow cytometry (Rvb=75.4%); type: functional
[19] = tested on: A549; experiment: Downregulation of MMP-3 in human A549 cells at 5 uM incubated for 24 hrs by Western blot anlaysis; type: functional, cell-based; how it was run: as §2
[20] = tested on: MDA-MB-231; experiment: Downregulation of MMP-3 in human MDA-MB-231 cells at 5 uM incubated for 24 hrs by Western blot anlaysis; type: functional, cell-based; how it was run: as §2
[21] = Half life in mouse at 25 mg/kg, iv and measured upto 24 hrs; type: ADME, organism-based; conditions: in vivo
[22] = Clearance in mouse at 25 mg/kg, iv and measured upto 24 hrs; type: ADME, organism-based; conditions: in vivo
[23] = AUC (0-t) in mouse at 25 mg/kg, iv and measured upto 24 hrs; type: ADME, organism-based; parameters: time < 24 hrs, dose 25 mg/kg, route iv; conditions: in vivo
[24] = Cmax in mouse at 50 mg/kg, po and measured upto 24 hrs; type: ADME, organism-based; parameters: dose 50 mg/kg, time < 24 hrs, route po; conditions: in vivo
[25] = Tmax in mouse at 50 mg/kg, po and measured upto 24 hrs; type: ADME, organism-based; conditions: in vivo
[26] = AUC (0-t) in mouse at 50 mg/kg, po and measured upto 24 hrs; type: ADME, organism-based; parameters: dose 50 mg/kg, time < 24 hrs, route po; conditions: in vivo
[27] = Oral bioavailability in mouse at 50 mg/kg and 25 mg/kg, iv and measured upto 24 hrs; type: ADME, organism-based; conditions: in vivo
[28] = tested on: MAP kinase-interacting kinase MNK1/2 (Homo sapiens); experiment: Inhibition of MNK in human A549 cells assessed as reduction in IL-8 level at 1 to 10 uM incubated for 48 hrs by ELISA; conditions: dose 1-10 µM
[29] = tested on: MAP kinase-interacting kinase MNK1/2 (Homo sapiens); experiment: Inhibition of MNK in human A549 cells assessed as reduction in MCP-1 level at 1 to 10 uM incubated for 48 hrs by ELISA; conditions: dose 1-10 µM
[30] = tested on: MAP kinase-interacting kinase MNK1/2 (Homo sapiens); experiment: Inhibition of MNK in human A549 cells assessed as reduction in TNF-alpha level at 1 to 10 uM incubated for 48 hrs by ELISA; conditions: dose 1-10 µM
[31] = tested on: MAP kinase-interacting kinase MNK1/2 (Homo sapiens); experiment: Inhibition of MNK in human MDA-MB-231 cells assessed as inhibition of eIF4E phosphorylation at 3 uM incubated for 2 hrs by Western blot analysis
[32] = tested on: MAP kinase-interacting kinase MNK1/2 (Homo sapiens); experiment: Inhibition of MNK in human LNCaP C4-2B cells assessed as inhibition of eIF4E phosphorylation at 5 uM incubated for 2 hrs by Western blot analysis
[33] = tested on: MV4-11; experiment: Induction of cell cycle arrest in human MV4-11 cells assessed as decrease in cyclin D3 level at 3 uM incubated for 24 hrs by Western blot analysis

Chain of MAP kinase-interacting serine/threonine-protein kinase 1 (Q9BUB5 whole entry, looked up): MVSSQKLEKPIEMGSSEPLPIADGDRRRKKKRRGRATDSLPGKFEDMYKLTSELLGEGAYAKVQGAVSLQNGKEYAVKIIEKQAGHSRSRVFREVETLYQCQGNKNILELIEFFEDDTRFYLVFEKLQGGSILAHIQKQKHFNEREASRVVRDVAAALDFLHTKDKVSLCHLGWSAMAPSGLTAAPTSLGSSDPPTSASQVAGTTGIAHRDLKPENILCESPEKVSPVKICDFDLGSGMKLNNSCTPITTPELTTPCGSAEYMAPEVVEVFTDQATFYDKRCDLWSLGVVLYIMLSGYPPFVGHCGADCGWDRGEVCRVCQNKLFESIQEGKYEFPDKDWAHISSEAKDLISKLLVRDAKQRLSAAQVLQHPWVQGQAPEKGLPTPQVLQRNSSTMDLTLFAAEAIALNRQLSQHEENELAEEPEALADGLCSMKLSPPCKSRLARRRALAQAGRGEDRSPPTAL
Chain of Mitogen-activated protein kinase 8 (Homo sapiens) (P45983 whole entry): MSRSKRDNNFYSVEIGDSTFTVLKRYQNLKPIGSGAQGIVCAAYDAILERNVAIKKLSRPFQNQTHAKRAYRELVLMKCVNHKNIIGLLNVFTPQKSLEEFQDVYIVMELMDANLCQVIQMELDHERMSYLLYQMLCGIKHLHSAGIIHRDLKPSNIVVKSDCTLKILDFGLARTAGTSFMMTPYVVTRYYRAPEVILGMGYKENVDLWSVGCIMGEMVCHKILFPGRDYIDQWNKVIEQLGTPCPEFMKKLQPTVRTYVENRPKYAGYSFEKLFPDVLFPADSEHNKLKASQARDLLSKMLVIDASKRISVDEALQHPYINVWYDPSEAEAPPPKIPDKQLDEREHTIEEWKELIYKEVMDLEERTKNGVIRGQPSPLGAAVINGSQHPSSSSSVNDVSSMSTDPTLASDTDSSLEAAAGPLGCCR
Chain of Eukaryotic translation initiation factor 4E (Homo sapiens) (P06730 whole entry): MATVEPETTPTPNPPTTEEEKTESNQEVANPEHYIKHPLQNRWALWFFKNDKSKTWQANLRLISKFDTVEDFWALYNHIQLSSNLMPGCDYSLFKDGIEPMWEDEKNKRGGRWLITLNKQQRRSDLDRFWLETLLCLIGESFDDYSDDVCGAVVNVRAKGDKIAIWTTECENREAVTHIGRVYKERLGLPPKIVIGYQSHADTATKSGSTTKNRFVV
Chain of Dual specificity protein kinase CLK1 (Homo sapiens) (P49759 whole entry, looked up): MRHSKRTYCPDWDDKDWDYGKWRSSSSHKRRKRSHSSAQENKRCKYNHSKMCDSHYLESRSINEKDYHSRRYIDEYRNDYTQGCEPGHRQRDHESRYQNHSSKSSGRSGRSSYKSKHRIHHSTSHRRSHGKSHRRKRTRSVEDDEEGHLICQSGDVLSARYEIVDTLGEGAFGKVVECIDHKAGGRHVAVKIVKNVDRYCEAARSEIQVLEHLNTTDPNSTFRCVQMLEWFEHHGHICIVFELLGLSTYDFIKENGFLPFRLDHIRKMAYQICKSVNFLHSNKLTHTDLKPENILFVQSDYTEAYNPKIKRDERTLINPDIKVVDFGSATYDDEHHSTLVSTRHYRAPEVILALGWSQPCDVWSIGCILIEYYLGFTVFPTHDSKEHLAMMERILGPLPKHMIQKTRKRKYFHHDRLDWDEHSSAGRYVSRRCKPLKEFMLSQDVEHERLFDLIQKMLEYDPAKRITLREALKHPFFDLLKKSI

CN1CCN(C(=O)c2ccc(-c3nn4c(-c5ccc(C#N)cc5)cnc4s3)cc2)CC1
inhibition [1]: Dose-Dependent Effect | IC50 [2]: 8.6 nM | inhibition [3]: Active | inhibition [4]: 100% | inhibition [5]: 100% | inhibition [6]: Active | inhibition [7]: Active | inhibition [8]: Active | inhibition [9]: Active | Activity [10]: Active | Activity [11]: Active | Activity [12]: Active | Activity [13]: 3.3% | Activity [14]: 2.7% | Activity [15]: 5.2% | Activity [16]: 3.3% | Activity [17]: 88.2% | Activity [18]: 89.6% | Activity [19]: Active | Activity [20]: Active | half-life [21]: 3.4 h | clearance [22]: 5.13 mL/min/kg | AUC(0-t) at 24 h [23]: 80900 ng·h/mL | Cmax [24]: 17200 ng/mL | Tmax [25]: 1 h | AUC(0-t) at 24 h [26]: 98500 ng·h/mL | bioavailability [27]: 60.9% | inhibition [28]: Active | inhibition [29]: Active | inhibition [30]: Active | inhibition [31]: Active | inhibition [32]: Active | Activity [33]: Active
